SMILES strings stand for the structures.

This data set in a line: Toxicity liver stage against HepG2, at 10uM. In kind it is cell-based. Also on record: test concentration 10 uM, cell line HepG2-A16-CD81EGFP. The settings on record: human, HepG2-A16-CD81EGFP cells; read-out: INHIBITION
The method in brief: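 Uninfected HepG2-A16-CD81EGFP cells, 3 × 10^3 per well, 1536-well, plated on prespotted compound at 10 μM final, parasite-free screening media added to match infected plates; puromycin 10 μM positive, DMSO 0.5% negative; run in parallel with 48 h PbLuc assay at 37 °C, 5% CO2; viability by CellTiter-Glo luminescence, normalized to controls.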
Take `Cc1ccc(CNC(=O)C2CCN(C(=O)c3ccco3)CC2)n1C`: the cytotoxicity at 10 µM was determined as 2.46%.

With `c1ccc(O[C@H]2COCCN(Cc3c[nH]c4ccccc34)C2)cc1`, the cytotoxicity at 10 µM was -0.347%.

Consider `Cc1cc(C(=O)N2CCOC[C@H](Oc3cccnc3)C2)c(C(F)(F)F)o1`, for which the cytotoxicity at 10 µM came to 3.11%.

As to `COCCOc1ccnc(-c2noc([C@@H]3CCCN3C3CCC3)n2)c1`, the cytotoxicity at 10 µM is -8.46%.

As to `CSc1ccc(C(=O)N2CC(=O)N(Cc3ccccc3)CC(O)C2)cc1` (stereo unspecified), the cytotoxicity at 10 µM is -0.426%.

`CCN1C(=O)C[C@@H]2[C@@H]1CCN2S(=O)(=O)c1ccc(OC)cc1`: the cytotoxicity at 10 µM worked out at 0.434%.

In the case of `O=C(C1CCC1)N1C[C@H]2CNC[C@H]2C1`, the cytotoxicity at 10 µM was -4.1%.

For `CCCS(=O)(=O)N1CCOC2(CCCN(c3ncc(F)cn3)C2)C1` (stereo unspecified), the cytotoxicity at 10 µM was determined as 8.22%.

Regarding `CC(=O)N1CC[C@@H]2CN(Cc3cccc(Cl)c3)S(=O)(=O)[C@@H]2CC1`, the cytotoxicity at 10 µM was -10.8%.

As for `O=C(C1CCC1)N1CCC2(COCc3cnc(-c4cccnc4)nc32)C1` (stereo unspecified), the cytotoxicity at 10 µM was found to be 3.5%.

Consider `Cc1c(Cl)cccc1NC(=O)Cn1cc(C(=O)O)ccc1=O`, for which the cytotoxicity at 10 µM is -5.21%.

With `COc1cccc(-n2ccc3nc(N4CCCC4)ncc3c2=O)c1`, the cytotoxicity at 10 µM came out at 5.92%.

On to `O=C(NCCCN1CCOCC1)c1ccn(COc2ccc(F)cc2)n1`, for which the cytotoxicity at 10 µM worked out at 7.16%.

Take `CC1CCc2n[nH]c(C(=O)NCCCc3ccccn3)c2C1` (stereo unspecified): the cytotoxicity at 10 µM is -24.3%.

As to `COC(=O)[C@H](C)NC(=O)Cc1c(C)nc2cc(=O)[nH]n2c1C`, the cytotoxicity at 10 µM was -1.51%.

As to `CCNC(=O)c1ccc(NC(=O)N(C)Cc2cc(C)on2)cc1`, the cytotoxicity at 10 µM was -4.22%.

On to `Cc1ccc(=O)n(Cc2csc(N(C)C3CC3)n2)n1`, for which the cytotoxicity at 10 µM is 4.09%.

Take `COCCN1CCC(CNC(=O)CCc2cc(F)ccc2F)C1` (stereo unspecified): the cytotoxicity at 10 µM was -4.05%.

On to `Cc1nc(CN2CCCC2C(=O)OCc2ccccc2)oc1C` (stereo unspecified), for which the cytotoxicity at 10 µM is -1.86%.

As for `O=C(c1cnc(-c2ccco2)s1)N1CCOc2ncccc21`, the cytotoxicity at 10 µM is 7.48%.

In the case of `CNC(=O)NC(=O)C(C)Nc1ccccc1OCCOC` (stereo unspecified), the cytotoxicity at 10 µM worked out at 2.24%.

In the case of `COCCOc1ccc(NC(=O)N(C(C)C)C2CC2)cn1`, the cytotoxicity at 10 µM is -9.59%.

Regarding `Cc1cccc(CNC(Cn2cncn2)c2ccccc2)c1C` (stereo unspecified), the cytotoxicity at 10 µM is -5.23%.

Regarding `O=C(CCc1ccco1)NCC1CCCN1c1cccnn1` (stereo unspecified), the cytotoxicity at 10 µM is -10.8%.

As to `Cc1c(F)cc(C(=O)NCC(F)(F)F)cc1NCC(=O)N(C)C`, the cytotoxicity at 10 µM came out at 10.2%.

Take `CC1CCCN(C(=O)Cn2cc(I)cn2)C1` (stereo unspecified): the cytotoxicity at 10 µM was 0.106%.

With `CCc1ccc(C(=O)Nc2cccc(CN3CCCC3C(N)=O)c2)cc1` (stereo unspecified), the cytotoxicity at 10 µM was -0.268%.

For `COCCn1ccc2cc(NC(=O)COC)ccc21`, the cytotoxicity at 10 µM amounted to 0.82%.

Regarding `CC(C)(C)c1n[nH]c(C2CN(C(=O)c3cnc[nH]3)CCO2)n1` (stereo unspecified), the cytotoxicity at 10 µM was 0.152%.

For `Cc1ncc2c(n1)CN(C(C(N)=O)c1ccccc1)CC2` (stereo unspecified), the cytotoxicity at 10 µM was 0.66%.

Turning to `Cc1nc(C)n(Cc2cccc(NC3CCN(C)C3=O)c2)n1` (stereo unspecified), the cytotoxicity at 10 µM is -0.519%.

With `N#CCCN(CCC#N)C(=O)CN(C1CC1)C1CCc2ccccc21` (stereo unspecified), the cytotoxicity at 10 µM came out at 5.92%.

With `Cc1noc(C)c1CSC1CCCN(c2cnn(C)c2)C1=O` (stereo unspecified), the cytotoxicity at 10 µM stood at 16.8%.

`COCc1nc(CNc2cccc(-c3ncon3)c2)cs1`: the cytotoxicity at 10 µM worked out at 1.22%.

For `O=C1CCC(C(=O)NCCOc2ccccc2-c2ccccc2)CN1` (stereo unspecified), the cytotoxicity at 10 µM was found to be 5.47%.

Regarding `CC(C(=O)NC1CCCCC1)N1CCc2[nH]nc(C(F)(F)F)c2C1` (stereo unspecified), the cytotoxicity at 10 µM came out at 5.15%.

Turning to `CN(C)c1nc(CNC(=O)N[C@H](CO)c2ccccc2)cs1`, the cytotoxicity at 10 µM came out at 11.7%.

With `CCC1CN(C(=O)c2csc(-c3cnn(C)c3)n2)CCO1` (stereo unspecified), the cytotoxicity at 10 µM was -23.2%.

As to `CCc1cnc(N2CCN(Cc3ccno3)CC2)s1`, the cytotoxicity at 10 µM is -2.54%.

Regarding `COc1ccc(CCC(=O)N(C(C)C)C2CCOCC2)cc1`, the cytotoxicity at 10 µM is -11.8%.

Regarding `O=C(CCOc1ccccc1F)N1CCC(O)CC1`, the cytotoxicity at 10 µM is -14%.

Take `Cc1cnn(CCNCc2ccc(OCC(N)=O)cc2)c1`: the cytotoxicity at 10 µM is -0.86%.

On to `CC(C)c1nc(CN(C)C2CCN(Cc3nc(C4CC4)no3)C2)no1` (stereo unspecified), for which the cytotoxicity at 10 µM was -9.37%.

Consider `CCCOc1cc(C)ccc1NC(=O)NCCC(=O)N(C)C`, for which the cytotoxicity at 10 µM is -13.9%.

For `COCC(=O)N1CC[C@H]2C[C@H](c3nc(C)no3)O[C@@H]2C1`, the cytotoxicity at 10 µM is -76.1%.

As to `CCCNC(=O)N1CCCC2(CCC(=O)N(CCc3c[nH]cn3)C2)C1` (stereo unspecified), the cytotoxicity at 10 µM was determined as 2.67%.

On to `CCCc1cnc(C)nc1NCCc1nc(C)cc(=O)[nH]1`, for which the cytotoxicity at 10 µM was -5.1%.

Consider `CC(C)Oc1cccc(F)c1C(C(=O)O)N1CCCC1` (stereo unspecified), for which the cytotoxicity at 10 µM was -3.33%.

On to `O=C(c1ccc(-c2nc[nH]n2)cc1)N1CCOC(C(F)(F)F)C1` (stereo unspecified), for which the cytotoxicity at 10 µM is -2.35%.

In the case of `CC(C)C[C@@H](N)C(=O)N(C)Cc1csc(C(C)C)n1`, the cytotoxicity at 10 µM is -127%.

For the compound `CN(Cc1ccccc1CN1CCCC1)c1ncnc2[nH]ccc12`, the cytotoxicity at 10 µM was 8.53%.

With `COc1ccc(N2CCN(C(=O)CCn3nccc3C)CC2(C)C)cc1`, the cytotoxicity at 10 µM turned out to be 57.1%.

Turning to `CCCNc1ncc(CN2CCC3(CCNC(=O)CC3)CC2)cn1`, the cytotoxicity at 10 µM was -166%.

In the case of `COC(=O)N1CC(C)=C(C)CN1C(=O)Nc1ccc(Cl)cc1`, the cytotoxicity at 10 µM is -7.97%.

Regarding `CC(C)c1nn(C)c(N(C)C)c1CNCC(O)c1ccccc1` (stereo unspecified), the cytotoxicity at 10 µM is -1.83%.

Regarding `CCn1cnnc1CNC(=O)N(C)C(C)c1cccs1` (stereo unspecified), the cytotoxicity at 10 µM is -15.9%.

Regarding `COc1ncccc1CNC(=O)c1cc(C)on1`, the cytotoxicity at 10 µM is -20.2%.

Turning to `CC(CNCc1ccc(Cl)c(Cl)c1)Oc1ccccn1` (stereo unspecified), the cytotoxicity at 10 µM is -0.291%.

`COC(C)(C)C(=O)N1CCC(c2cc(CN(C)C)n(C)n2)CC1`: the cytotoxicity at 10 µM worked out at 0.748%.

Take `Cc1cccc(CN2C[C@@H]3[C@@H](C(=O)NCC(C)C)CCS(=O)(=O)[C@@H]3C2)c1`: the cytotoxicity at 10 µM is -2.63%.

In the case of `Cc1ccc2c(c1)CCC2NCc1c(C)nn(CCO)c1C` (stereo unspecified), the cytotoxicity at 10 µM is 11.2%.

As for `COCCN1C[C@H](OCc2csc(C)n2)[C@H]2COC[C@H]21`, the cytotoxicity at 10 µM was -6.08%.

With `Cc1noc(C)c1CN1C[C@H](OCC2CC2)[C@H]2COC[C@H]21`, the cytotoxicity at 10 µM is -5.78%.

On to `CC(C)NCc1nc(-c2ccc3c(c2)OCO3)c[nH]1`, for which the cytotoxicity at 10 µM was determined as 6.24%.

With `CN(C)C(=O)CN1CC[C@H]2CN(S(C)(=O)=O)C[C@@H]2C1=O`, the cytotoxicity at 10 µM is -13.1%.

With `O=C1N(Cc2cccnc2)CCC12CCCN(c1ncc(F)cn1)C2` (stereo unspecified), the cytotoxicity at 10 µM was -1%.

`CN(C)CCOCc1nnc2n1CCN(Cc1ccsc1)C2`: the cytotoxicity at 10 µM was 3.02%.

In the case of `Cc1noc(C)c1CN1CCCC2(CCN(C(=O)NC3CC3)C2)C1` (stereo unspecified), the cytotoxicity at 10 µM worked out at 7.25%.

`Cc1noc(C)c1CN1CCO[C@H]2CN(C3CCOCC3)C[C@H]21`: the cytotoxicity at 10 µM is -1.41%.

On to `CO[C@@H]1CCN(C(=O)Cc2ccsc2)[C@H]1Cc1cccnc1`, for which the cytotoxicity at 10 µM was 6.9%.

`CC(C)Cn1cc2nc(N3CCCC(C)C3)[nH]cc-2c1=O` (stereo unspecified): the cytotoxicity at 10 µM is 2.22%.

(Values after ChEMBL document CHEMBL4513216, “Probing the Open Global Health Chemical Diversity Library for Multistage-Active Starting Points for Next-Generation Antimalarials” (ACS Infect Dis, 2020).)
